# Screening results from PubChem.
# PGC1a acetyl inh – modulators of PGC1a acetylation. U2OS PGC1a acetylation, AlphaScreen anti-acetyl-lysine; with virally co-expressed GCN5 acetyltransferase. inhibition, % at 15.6 µM. actives 0.17% (n = 350,000). AID 651687;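 active means every replicate shows inhibition of at least 40%; inconclusive means mean inhibition at least 40% but some replicate below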
# Ecoli rRNA inh – inhibitors of bacterial rRNA selective over humanized ribosomes. actives 1.6% (n = 350,000). GFP signal change (wild-type ribosome), % (test concentration not listed). AID 720706. E. coli WT GFP vs humanized-ribosome RFP mutants, fluorescence, 24 h; stronger effect = lower value; DMSO median 0, no signal -100;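 active means significant combined selectivity score with lowered wild-type GFP, culture density cut under 30%, mutant RFP and density less affected; inactive means any of these conditions unmet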
# CASP6 VEID inh – inhibitors of human caspase-6; P55212; purified caspase-6, Z-VEID-R110 cleavage fluorescence; inhibition, % at 12.5 µM; actives 0.53% (n = 350,000); AID 686996;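 active means mean inhibition across replicates at least about 35%, with every replicate also reaching that limit, limit read from the data; inconclusive means only one of the two criteria met; inactive means neither criterion met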
# Target sequence (P55212 24-179 limits assumed): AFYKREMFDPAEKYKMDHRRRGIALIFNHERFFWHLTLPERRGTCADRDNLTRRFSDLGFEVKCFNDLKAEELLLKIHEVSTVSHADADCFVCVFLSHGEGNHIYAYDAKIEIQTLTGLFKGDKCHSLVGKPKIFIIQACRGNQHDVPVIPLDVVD
# Target sequence (P55212 194-293 limits assumed): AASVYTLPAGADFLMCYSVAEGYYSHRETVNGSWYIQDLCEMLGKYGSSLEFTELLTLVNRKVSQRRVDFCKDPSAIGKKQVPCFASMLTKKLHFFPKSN
# ERAP1 inh – ERAP1 (human) enzyme inhibition; actives 0.15% (n = 340,000); Q9NZ08; recombinant ERAP1, Leu-AMC fluorescence, 60 min; inhibition, % at 10.7 µM;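 active means mean replicate inhibition of at least 30%, or all replicates individually reaching that 30% level; inactive means mean below 30% and not every replicate reaching it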
# ARNT-TACC3 inh – disrupts binding between human ARNT and TACC3. Q9Y6A5. AlphaScreen His-ARNT PAS-B/GST-TACC3 binding, luminescence; TACC3 fragment carries E629A point mutation. inhibition, % at 9.99 µM. actives 0.66% (n = 390,000);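 active means mean inhibition of replicates at least 50% and at least half of replicates each reaching 50%; inconclusive means half or more replicates reach 50% but mean below 50%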
# S100A4 MyoIIA – inhibitors of human S100A4 binding to myosin IIA peptide | S100A4/TAMRA-MyoIIA peptide fluorescence polarization | actives 0.14% (n = 360,000) | inhibition, % at 10.7 µM | P26447;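 active means mean inhibition of at least 70% across replicates, with every replicate also reaching that level; inconclusive means mean inhibition reaches 70% but some replicates fall short; inactive means mean inhibition below 70%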
# Target sequence (P26447 whole entry, looked up): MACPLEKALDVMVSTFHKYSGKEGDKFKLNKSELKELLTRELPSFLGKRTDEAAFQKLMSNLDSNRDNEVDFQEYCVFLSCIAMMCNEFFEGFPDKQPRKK
#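 assay system = human S100A4 monomer with TAMRA-labelled myosin IIA peptide | also added = labelled myosin peptide probe, 5 nM | incubation = 5 min between mix addition and reading | control set = DMSO and TFP controls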
# Hits are given with their value; - = inactive; ? = inconclusive; . = no result given; ! = not active in a repeat. An excerpt weighted towards active compounds, which were near 2.4% of everything screened.
SMILES,PGC1a acetyl inh,Ecoli rRNA inh,CASP6 VEID inh,ERAP1 inh,ARNT-TACC3 inh,S100A4 MyoIIA
COc1ccc(-c2cc(C(=O)NN)[nH]n2)cc1OC,-,-21.5,-,-,-,-
Cc1ccc(NC(=S)NC(=O)c2ccc(F)cc2)cc1S(=O)(=O)Nc1ccccc1Cl,.,-26.2,-,-,-,-
C[C@@H]1CN([C@@H](C)CO)S(=O)(=O)c2ccc(C3=CCCCC3)cc2O[C@@H]1CN(C)Cc1ccccc1,-,-,.,.,.,.
O=C(C[C@H]1CC[C@H]2[C@@H](COC[C@H](O)CN2Cc2nccs2)O1)NCc1ccc(-c2ccccc2)cc1,-,-,-,-,-,-
C[C@@H]1CCCCO[C@@H](CN(C)C(=O)Cc2ccccc2)[C@H](C)CN([C@@H](C)CO)C(=O)c2cc(NC(=O)Cc3ccccc3)ccc2O1,-,-,-,-,-,126.4
CC(=NNC(=S)N1CCN(c2ccccn2)CC1)c1ccccn1,-,.,-,-,-,-
N#Cc1cc2c(nc1SCC(O)CS(=O)(=O)Cc1ccccc1)CCCC2 (stereo unspecified),-,-35,-,-,-,-
Cc1nn(-c2ccc(N3CCCCC3)nn2)c(C)c1CCC(=O)Nc1cccc(F)c1,.,-,-,-,-,-
CO[C@@H]1CN(C)C(=O)c2ccc(NS(C)(=O)=O)cc2OC[C@@H](C)N(C)C[C@@H]1C,-,-,-,-,-,-
O=C(C[C@H]1C=C[C@@H](NC(=O)c2ccc(F)cc2)[C@H](CO)O1)NCc1ccncn1,-,-,-,-,-,-
C/C(=N\NC(=O)c1ccccc1O)c1cccc(NC(=O)c2ccccc2)c1,-,-,-,-,-,-
CCNC(=S)NNC(=O)c1csc2ccccc12,59,.,.,.,-,.
CCCCc1cc(=O)oc2c(CN3CCCC3)c(O)c(Cl)cc12,-,.,.,.,-,.
COc1cc(C(=O)ON=C2C3CC4CC(C3)CC2C4)cc(OC)c1OC,-,-21.8,-,-,-,-
COC(=O)c1ccc(C(=O)OC)c(NC(=O)CN(c2ccc3c(c2)OCO3)S(C)(=O)=O)c1,-,-,41.9,-,-,-
Cn1c(SCCOc2ccccc2F)nc2ccccc2c1=O,.,-28.1,-,-,-,-
CC(/C=N/Nc1nc2ccccc2[nH]1)=C\c1ccccc1,.,-,36,-,-,-
COCC(=O)N1CC2(CCN(C(=O)c3ccccn3)CC2)c2c(n(C)c3cc(OC)ccc23)[C@H]1CO,-,-,-,-,.,-
O=C(NC1CCCC1)N1CCCCN2[C@@H](CO)[C@@H](c3ccc(-c4cccnc4)cc3)[C@@H]2C1,-,-,-,-,-,98
C[C@@H]1CN([C@H](C)CO)C(=O)CCCn2nncc2CO[C@@H]1CN(C)S(=O)(=O)c1cn(C)cn1,101!,-,-,-,-,-
COc1ccc(CNC(=O)/C=C/c2ccc(S(=O)(=O)N3CCOCC3)cc2)cc1,-,-,-,-,-,-
CC(C)(C)c1ccc(-n2nc(C#N)c(Cl)cc2=O)cc1,82.0,-,-,-,.,-
COCCN=c1scc(-c2ccccc2)n1/N=C/c1c[nH]c2ccccc12,.,-,-,-,-,-
C[C@@H]1CN([C@H](C)CO)C(=O)Cc2cc(NC(=O)C3CCCCC3)ccc2O[C@@H]1CN(C)CC1CC1,-,-,-,-,-,-
O=C(c1cc(Cl)nc2ccccc12)N(Cc1nnc(-c2ccc(Cl)cc2)o1)C1CC1,.,-27.4,-,-,-,-
SMILES,PGC1a acetyl inh,Ecoli rRNA inh,CASP6 VEID inh,ERAP1 inh,ARNT-TACC3 inh,S100A4 MyoIIA
C[C@@H]1CCCCO[C@@H](CN(C)C(=O)c2ccccc2)[C@H](C)CN([C@@H](C)CO)C(=O)c2cc(NC(=O)CCCN(C)C)ccc2O1,-,-,-,-,-,-
O=C(N/N=C/c1ccc(O)cc1)c1cc(C23CC4CC(CC(C4)C2)C3)[nH]n1,-,-32,-,-,-,-
CC(=O)N(C)C[C@H]1Oc2cc(C3=CCCCC3)ccc2S(=O)(=O)N([C@H](C)CO)C[C@@H]1C,-,-,.,.,.,.
O=C(N/N=C/c1cc([N+](=O)[O-])ccc1O)C12CC3CC(CC(C3)C1)C2,.,-,-,-,-,-
CN(C)CCCNC(=O)/C(=C\c1ccc(-c2cccc([N+](=O)[O-])c2)o1)NC(=O)c1ccccc1,.,-,-,-,-,-
CC1CCC(C(C)C)C(OC(=O)Cn2c(-c3ccccc3)[n+](C)c3ccccc32)C1 (stereo unspecified),-,-50.9!,-,-,-,-
